In ChEMBL document CHEMBL5058577, “EUbOPEN Chemogenomics Library 2 (Multiplex)” (2022):

System: U2OS
Assay: Multiplex assay against U2OS
Type: toxicity, cell-based
Details: human
How it was run: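 Four dyes were applied at seeding to live cells: Hoechst33342, BioTracker Green Microtubule Cytoskeleton Dye, MitoTracker Red and Annexin V Alexa Fluor 680. Imaging after compound addition used a CQ1 microscope at 37°C and 5% CO2. CellPathfinder machine-learning gating then sorted cells into Hoechst high-intensity objects or normal cells, normal cells into healthy, pyknosed or fragmented nuclei, and pyknosed cells into mitotic or apoptotic, with tubulin, mitochondrial-mass and membrane-permeability phenotypes given as per cents of healthy-nucleus cells.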

[1] = 12 h, 1 µM, compound concentration 1 uM, replicate 1
[2] = 12 h, 1 µM, compound concentration 1 uM, replicate 2
[3] = 12 h, 10 µM, compound concentration 10 uM, replicate 1
[4] = 12 h, 10 µM, compound concentration 10 uM, replicate 2
[5] = 24 h, 1 µM, compound concentration 1 uM, replicate 1
[6] = 24 h, 1 µM, compound concentration 1 uM, replicate 2
[7] = 24 h, 10 µM, compound concentration 10 uM, replicate 1
[8] = 24 h, 10 µM, compound concentration 10 uM, replicate 2
[9] = 48 h, 1 µM, compound concentration 1 uM, replicate 1
[10] = 48 h, 1 µM, compound concentration 1 uM, replicate 2
[11] = 48 h, 10 µM, compound concentration 10 uM, replicate 1
[12] = 48 h, 10 µM, compound concentration 10 uM, replicate 2

COc1ccc2[nH]c(I)c(CCNC(C)=O)c2c1 [IODOMELATONIN]
Population Apoptotic (%) [1]: 68%
Population Fragmented Nuclei (%) [1]: 19%
Population Healthy Nuclei (%) [1]: 74%
Population Hoechst High Intensity Objects (%) [1]: 2%
Population Membrane Permeable-Phenotype (%) [1]: 4%
Population Mitochondria Different-Phenotype (%) [1]: 3%
Population Mitotic Cells (%) [1]: 31%
Population Normal (%) [1]: 97%
Population Pyknosed Nuclei (%) [1]: 5%
Population Tubulin-Different-Phenotype (%) [1]: 1%
Total Cell Count [1]: 282
Population Apoptotic (%) [2]: 37%
Population Fragmented Nuclei (%) [2]: 11%
Population Healthy Nuclei (%) [2]: 83%
Population Hoechst High Intensity Objects (%) [2]: 0%
Population Membrane Permeable-Phenotype (%) [2]: 5%
Population Mitochondria Different-Phenotype (%) [2]: 1%
Population Mitotic Cells (%) [2]: 62%
Population Normal (%) [2]: 99%
Population Tubulin-Different-Phenotype (%) [2]: 2%
Total Cell Count [2]: 156
Population Apoptotic (%) [3]: 77%
Population Fragmented Nuclei (%) [3]: 25%
Population Healthy Nuclei (%) [3]: 64%
Population Hoechst High Intensity Objects (%) [3]: 3%
Population Membrane Permeable-Phenotype (%) [3]: 2%
Population Mitochondria Different-Phenotype (%) [3]: 1%
Population Mitotic Cells (%) [3]: 22%
Population Normal (%) [3]: 96%
Population Pyknosed Nuclei (%) [3]: 9%
Population Tubulin-Different-Phenotype (%) [3]: 1%
Total Cell Count [3]: 231
Population Apoptotic (%) [4]: 80%
Population Fragmented Nuclei (%) [4]: 41%
Population Healthy Nuclei (%) [4]: 54%
Population Hoechst High Intensity Objects (%) [4]: 0%
Population Membrane Permeable-Phenotype (%) [4]: 10%
Population Mitochondria Different-Phenotype (%) [4]: 6%
Population Mitotic Cells (%) [4]: 20%
Population Normal (%) [4]: 99%
Population Pyknosed Nuclei (%) [4]: 3%
Population Tubulin-Different-Phenotype (%) [4]: 2%
Total Cell Count [4]: 134
Population Apoptotic (%) [5]: 86%
Population Fragmented Nuclei (%) [5]: 16%
Population Healthy Nuclei (%) [5]: 75%
Population Hoechst High Intensity Objects (%) [5]: 1%
Population Membrane Permeable-Phenotype (%) [5]: 3%
Population Mitochondria Different-Phenotype (%) [5]: 1%
Population Mitotic Cells (%) [5]: 13%
Population Normal (%) [5]: 98%
Population Pyknosed Nuclei (%) [5]: 8%
Population Tubulin-Different-Phenotype (%) [5]: 2%
Total Cell Count [5]: 354
Population Apoptotic (%) [6]: 80%
Population Fragmented Nuclei (%) [6]: 15%
Population Healthy Nuclei (%) [6]: 78%
Population Membrane Permeable-Phenotype (%) [6]: 8%
Population Mitochondria Different-Phenotype (%) [6]: 0%
Population Mitotic Cells (%) [6]: 20%
Population Pyknosed Nuclei (%) [6]: 5%
Total Cell Count [6]: 179
Population Apoptotic (%) [7]: 95%
Population Fragmented Nuclei (%) [7]: 25%
Population Healthy Nuclei (%) [7]: 66%
Population Hoechst High Intensity Objects (%) [7]: 1%
Population Membrane Permeable-Phenotype (%) [7]: 4%
Population Mitochondria Different-Phenotype (%) [7]: 1%
Population Mitotic Cells (%) [7]: 4%
Population Normal (%) [7]: 98%
Population Pyknosed Nuclei (%) [7]: 8%
Population Tubulin-Different-Phenotype (%) [7]: 1%
Total Cell Count [7]: 273
Population Apoptotic (%) [8]: 88%
Population Fragmented Nuclei (%) [8]: 34%
Population Healthy Nuclei (%) [8]: 59%
Population Membrane Permeable-Phenotype (%) [8]: 7%
Population Mitochondria Different-Phenotype (%) [8]: 5%
Population Mitotic Cells (%) [8]: 11%
Population Pyknosed Nuclei (%) [8]: 5%
Population Tubulin-Different-Phenotype (%) [8]: 2%
Total Cell Count [8]: 153
Population Apoptotic (%) [9]: 92%
Population Fragmented Nuclei (%) [9]: 12%
Population Healthy Nuclei (%) [9]: 79%
Population Hoechst High Intensity Objects (%) [9]: 1%
Population Membrane Permeable-Phenotype (%) [9]: 5%
Population Mitochondria Different-Phenotype (%) [9]: 2%
Population Mitotic Cells (%) [9]: 7%
Population Normal (%) [9]: 98%
Population Pyknosed Nuclei (%) [9]: 7%
Population Tubulin-Different-Phenotype (%) [9]: 3%
Total Cell Count [9]: 509
Population Apoptotic (%) [10]: 86%
Population Fragmented Nuclei (%) [10]: 13%
Population Healthy Nuclei (%) [10]: 81%
Population Membrane Permeable-Phenotype (%) [10]: 4%
Population Mitotic Cells (%) [10]: 13%
Population Pyknosed Nuclei (%) [10]: 5%
Total Cell Count [10]: 284
Population Apoptotic (%) [11]: 97%
Population Fragmented Nuclei (%) [11]: 21%
Population Healthy Nuclei (%) [11]: 68%
Population Hoechst High Intensity Objects (%) [11]: 2%
Population Membrane Permeable-Phenotype (%) [11]: 5%
Population Mitochondria Different-Phenotype (%) [11]: 0%
Population Mitotic Cells (%) [11]: 2%
Population Normal (%) [11]: 97%
Population Pyknosed Nuclei (%) [11]: 9%
Population Tubulin-Different-Phenotype (%) [11]: 2%
Total Cell Count [11]: 373
Population Apoptotic (%) [12]: 100%
Population Fragmented Nuclei (%) [12]: 29%
Population Healthy Nuclei (%) [12]: 65%
Population Hoechst High Intensity Objects (%) [12]: 0%
Population Membrane Permeable-Phenotype (%) [12]: 7%
Population Mitochondria Different-Phenotype (%) [12]: 5%
Population Mitotic Cells (%) [12]: 0%
Population Normal (%) [12]: 99%
Population Pyknosed Nuclei (%) [12]: 5%
Population Tubulin-Different-Phenotype (%) [12]: 4%
Total Cell Count [12]: 209
